Experimental data reported in ChEMBL document CHEMBL5661977, “BI 6727, a Polo-like kinase inhibitor with improved pharmacokinetic profile and broad antitumor activity” (Clin Cancer Res, 2009).
The source made the active and inactive calls. The calls are words filed in the database; no cut-off is given here.

How the values were obtained:
HCT-116 [1] = test: Antitumor activity against human HCT-116 cells xenografted in BomTac:NMRI-Foxn1nu mouse assessed as the number of apoptotic cells in large intestine at 40 mg/kg, iv; type: functional, organism-based
Outline: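 Female nude mice bore s.c. HCT 116 tumors (~200 mm³) and received a single i.v. 40 mg/kg dose or vehicle (n=3 per group per time). Tumor, small intestine and large intestine were taken at 6, 24 and 48 h. Frozen sections were stained for pSer10 histone H3 (immunoperoxidase) or by TUNEL. Positive area was calculated as % of tumor cell area; Student's t test.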

[2] = Cmax in BomTac:NMRI-Foxn1nu mouse at 35 mg/kg, iv by HPLC-MS/MS analysis; type: ADME, organism-based; details: in vivo
Outline: (§1)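 Female nude mice, n = 3, single i.v. dose (vehicle 0.1 N HCl diluted with 0.9% NaCl, 10 mL/kg). BI 6727 measured in EDTA plasma at several times by HPLC-MS/MS with internal standard. Parameters came from noncompartmental analysis. Terminal half-life was taken from the last two time points after i.v. dosing.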

[3] = AUC (0 to infinity) in BomTac:NMRI-Foxn1nu mouse at 35 mg/kg, iv by HPLC-MS/MS analysis; type: ADME, organism-based; details: in vivo
Outline: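 Single i.v. dose: male Wistar rats (n=4) by 5-min infusion, female nude mice (n=3). EDTA plasma was sampled at various times and extracted with internal standard, NaOH, methanol/formic acid and acetonitrile. Analysis by LC-MS/MS (ESI+, C18, ammonium acetate pH 4.0/acetonitrile gradient). Noncompartmental parameters; AUC by trapezoidal rule.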

[4] = AUC (0 to 24 hrs) in human HCT-116 cells xenografted in BomTac:NMRI-Foxn1nu mouse at 25 mg/kg, iv administered twice a week upto 6 weeks by HPLC-MS/MS analysis; type: ADME, organism-based; details: in vivo, 1008 h
HCT-116 [5] = test: Antitumor activity against human HCT-116 cells xenografted in BomTac:NMRI-Foxn1nu mouse assessed as tumor regression at 25 mg/kg, iv administered twice a week on consecutive days; type: functional, organism-based
Outline: (§2)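 Female nude mice bore s.c. HCT 116 (2×10^6 cells), NCI-H460 (1×10^6 cells) or serially transplanted CXB1 tumor pieces. At ~50–100 mm³, mice were randomized into groups of 10 and dosed i.v. (0.1 N HCl/saline) or by gavage (0.5% hydroxyethyl-cellulose) at 10 mL/kg. Calipers read thrice weekly, volume = length×width²×π/6. T/C from median volumes on the last day.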

NCI-H460 [6] = test: Antitumor activity against human NCI-H460 cells xenografted in BomTac:NMRI-Foxn1nu mouse assessed as T/C at 10 mg/kg, po administered daily upto 6 weeks relative to control; type: functional; outline: as §2
[7] = Volume of distribution at steady state in Wistar rat at 10 mg/kg, iv by HPLC-MS/MS analysis; type: ADME, organism-based; details: in vivo, read-out: Vdss
Outline: (§3)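 Male Wistar Crl:WI (Han) rats, n = 4, given a single 5-min i.v. infusion. BI 6727 measured in EDTA plasma at various times after the infusion started, by HPLC-MS/MS with internal standard. Parameters came from noncompartmental analysis. Terminal half-life was taken from the last two time points after i.v. dosing.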

[8] = AUC (0 to 24 hrs) in human HCT-116 cells xenografted in BomTac:NMRI-Foxn1nu mouse at 7 mg/kg, po administered daily upto 6 weeks by HPLC-MS/MS analysis; type: ADME, organism-based; details: in vivo, 1008 h
[9] = Drug uptake in human HCT-116 cells xenografted in BomTac:NMRI-Foxn1nu mouse at 35 mg/kg, iv measured after 168 hrs by HPLC-MS/MS analysis; type: ADME, organism-based, Neoplasm; details: tumour (HCT-116 xenograft)
Outline: (§4)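 Female nude mice bearing s.c. HCT 116 xenografts (2 × 10⁶ cells), n = 3 per time point, given a single i.v. dose. Tumor, organs and EDTA plasma collected at 1, 8, 24, 48, 96 and 168 h. Tissue extracts and plasma analysed by HPLC-MS/MS. Tissue nmol/mg converted to nmol/L assuming density 1.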

NCI-H460 [10] = test: Antimitotic activity against human NCI-H460 cells assessed as increase in the sub-G1 phase at 100 nmol/L incubated for 48 hrs by PI staining based flow cytometric analysis; type: functional, cell-based
Outline: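 Log-phase NCI-H460 cells were treated with 0.1% DMSO or inhibitor (dose series for 24 h; 100 nmol/L time course at 0, 24, 48, 72 h). Cells were fixed in 80% ethanol, permeabilized with 0.25% Triton X-100 for 5 min, then given 0.1% RNase plus 10 µg/mL propidium iodide for 20 min at RT. DNA content was read by flow cytometry.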

HCT-116 [11] = test: Antitumor activity against human HCT-116 cells xenografted in BomTac:NMRI-Foxn1nu mouse assessed as tumor growth delay at 20 mg/kg, iv administered twice a week on consecutive days; type: functional, organism-based; outline: as §2
HCT-116 [12] = test: Antitumor activity against human HCT-116 cells xenografted in BomTac:NMRI-Foxn1nu mouse assessed as tumor regression at 15 mg/kg, iv administered twice a week on consecutive days; type: functional, organism-based; outline: as §2
[13] = Volume of distribution at steady state in BomTac:NMRI-Foxn1nu mouse at 35 mg/kg, iv by HPLC-MS/MS analysis; type: ADME, organism-based; details: in vivo, read-out: Vdss; outline: as §1
NCI-H460 [14] = test: Antimitotic activity against human NCI-H460 cells assessed as accumulation of monopolar spindles at 100 nmol/L incubated for 24 hrs by immunofluorescence analysis; type: functional, cell-based
Outline: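 NCI-H460 cells on chamber slides were treated next day for 24 h with inhibitor or 0.1% DMSO vehicle. They were fixed and permeabilized with 4% formaldehyde/Triton X-100 for 5 min at RT, then stained with anti-tubulin and anti-phospho-Ser10 histone H3 (1:500 in PBS/2% BSA) plus DAPI 0.05 µg/mL. Imaged by fluorescence microscopy.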

[15] = Drug uptake in human HCT-116 cells xenografted in BomTac:NMRI-Foxn1nu mouse plasma at 35 mg/kg, iv measured after 168 hrs by HPLC-MS/MS analysis; type: ADME, organism-based; outline: as §4
Raji = test: Antimitotic activity against human Raji cells assessed as inhibition of cell proliferation incubated for 72 hrs by Alamar blue based fluorescence spectrophotometric analysis; type: functional
Outline: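 Cancer cell lines were cultured per supplier instructions and exposed to various inhibitor concentrations for 72 h. Growth was read as Alamar blue conversion by fluorescence. EC50 (50% growth inhibition) was extrapolated from the dose-response curve fit.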

HCT-116 [16] = test: Antitumor activity against human HCT-116 cells xenografted in BomTac:NMRI-Foxn1nu mouse assessed as tumor growth delay at 25 mg/kg, iv administered twice a week on consecutive days; type: functional, organism-based; outline: as §2
[17] = Half life in Wistar rat at 10 mg/kg, iv by HPLC-MS/MS analysis; type: ADME, organism-based; details: in vivo; outline: as §3
HCT-116 [18] = test: Antitumor activity against human HCT-116 cells xenografted in BomTac:NMRI-Foxn1nu mouse assessed as […] in tumor size at 20 mg/kg, iv administered twice a week on consecutive days; type: functional, organism-based
[19] = AUC (0 to 24 hrs) in human NCI-H460 cells xenografted in BomTac:NMRI-Foxn1nu mouse at 10 mg/kg, po administered daily upto 6 weeks by HPLC-MS/MS analysis; type: ADME, organism-based; details: in vivo, 1008 h
BRO melanoma cell line = test: Antimitotic activity against human BRO melanoma cell line assessed as inhibition of cell proliferation incubated for 72 hrs by Alamar blue based fluorescence spectrophotometric analysis; type: functional

Cmax [2]: 7.1 µM
AUC(0-inf) [3]: 100 µM·h
AUC [4]: 75 µM·h
Vd [7]: 22 L/kg
AUC [8]: 44 µM·h
concentration at 168 h [9]: 4 µM
Vd [13]: 7.6 L/kg
concentration at 168 h [15]: 0.008 µM
EC50 (Raji): 37 nM
half-life [17]: 54 h
AUC [19]: 61 µM·h
EC50 (BRO melanoma cell line): 11 nM
SMILES: CC[C@@H]1C(=O)N(C)c2cnc(Nc3ccc(C(=O)N[C@H]4CC[C@H](N5CCN(CC6CC6)CC5)CC4)cc3OC)nc2N1C(C)C [VOLASERTIB]
Activity (HCT-116 [1]): inactive
Activity (HCT-116 [5]): Active
T/C (NCI-H460 [6]): 6%
Activity (NCI-H460 [10]): Active
Activity (HCT-116 [11]): Active
Activity (HCT-116 [12]): Active
Activity (NCI-H460 [14]): Active
Activity (HCT-116 [16]): Active
Activity (HCT-116 [18]): Active
